Data published in ChEMBL document CHEMBL1126281, “Synthesis and dopaminergic activity of some 3-(1,2,3,6-tetrahydro-1-pyridylalkyl)indoles. A novel conformational model to explain structure-activity relationships” (J Med Chem, 1992).

Legend:
[1] = target: T1, D(2) dopamine receptor (Rattus norvegicus, UniProt P61169); test: Evaluated for its ability to displace tritiated receptor ligand in rat striatal membranes 3[H]spiperone, a dopamine antagonist; assay type: functional, cell membranes, Striatum, Membrane
T1 sequence (P61169 whole entry): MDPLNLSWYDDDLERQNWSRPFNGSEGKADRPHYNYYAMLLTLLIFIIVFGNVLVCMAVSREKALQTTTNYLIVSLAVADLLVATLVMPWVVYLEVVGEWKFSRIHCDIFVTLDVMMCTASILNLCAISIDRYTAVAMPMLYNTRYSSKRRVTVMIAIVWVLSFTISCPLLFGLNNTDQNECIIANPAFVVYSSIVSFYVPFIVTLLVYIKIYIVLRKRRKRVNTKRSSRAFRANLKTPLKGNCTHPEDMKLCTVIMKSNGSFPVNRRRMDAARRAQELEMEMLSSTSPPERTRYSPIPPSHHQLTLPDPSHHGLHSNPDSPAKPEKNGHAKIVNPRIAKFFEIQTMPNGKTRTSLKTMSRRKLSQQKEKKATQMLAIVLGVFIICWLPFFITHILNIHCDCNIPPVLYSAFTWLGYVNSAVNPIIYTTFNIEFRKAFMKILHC

[2] = target: T1, D(2) dopamine receptor; test: Evaluated for its ability to displace tritiated receptor ligand in rat striatal membranes [3H]ADTN, a dopamine agonist; assay type: functional, cell membranes, Striatum, Membrane
[3] = system: Rattus norvegicus; test: Evaluated in vivo for its ability to induce contralateral rotational behavior in rats with unilateral, 6-hydroxy DA induced lesions of the substantia nigra at 3 mg/kg dosage orally; assay type: functional; settings: route oral
Procedure, shortened: (§1)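 Rats given a unilateral 6-hydroxydopamine injection into the substantia nigra (8 μg per rat) at least 1 month earlier. Drug was given orally or subcutaneously and contralateral turns were recorded. Totals are cumulative at 1 h or 2 h after dosing, reported as means ± SEM with n = 3-6 rats.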

[4] = target: T1, D(2) dopamine receptor; test: Compound was evaluated for its ability to displace tritiated receptor ligand in rat striatal membranes [3H]ADTN, a dopamine agonist; assay type: functional, cell membranes, Striatum, Membrane
[5] = system: Rattus norvegicus; test: Compound was evaluated for increase striatal acetyl choline (AcCh) concentration in intact rat administered subcutaneously.; assay type: functional; settings: sc
[6] = system: Rattus norvegicus; test: Compound was evaluated for D2 dopaminergic activity measured as total contralateral turns expressed as mean after 1 hr at a dose of 0.1 mg/kg administered subcutaneously; assay type: functional; settings: route subcutaneous; procedure, shortened: as §1
[7] = system: Rattus norvegicus; test: Compound was evaluated for D2 dopaminergic activity measured as total contralateral turns expressed as mean after 1 hr at a dose of 0.3 mg/kg administered subcutaneously; assay type: functional; settings: route subcutaneous; procedure, shortened: as §1
[8] = system: Rattus norvegicus; test: Compound was evaluated for D2 dopaminergic activity measured as total contralateral turns expressed as mean after 1 hr at a dose of 0.3 mg/kg peroral administration.; assay type: functional; settings: route oral; procedure, shortened: as §1
[9] = system: Rattus norvegicus; test: Compound was evaluated for D2 dopaminergic activity measured as total contralateral turns expressed as mean after 1 hr at a dose of 1 mg/kg peroral administration; assay type: functional; settings: route oral; procedure, shortened: as §1
[10] = system: Rattus norvegicus; test: Compound was evaluated for D2 dopaminergic activity measured as total contralateral turns expressed as mean after 1 hr at a dose of 3 mg/kg peroral administration.; assay type: functional; settings: route oral; procedure, shortened: as §1
[11] = system: Rattus norvegicus; test: Compound was evaluated for D2 dopaminergic activity measured as total contralateral turns expressed as mean after 2 hr at a dose of 0.1 mg/kg administered subcutaneously; assay type: functional; settings: route subcutaneous; procedure, shortened: as §1
[12] = system: Rattus norvegicus; test: Compound was evaluated for D2 dopaminergic activity measured as total contralateral turns expressed as mean after 2 hr at a dose of 0.3 mg/kg administered subcutaneously; assay type: functional; settings: route subcutaneous; procedure, shortened: as §1
[13] = system: Rattus norvegicus; test: Compound was evaluated for D2 dopaminergic activity measured as total contralateral turns expressed as mean after 2 hr at a dose of 0.3 mg/kg peroral administration.; assay type: functional; settings: route oral; procedure, shortened: as §1
[14] = system: Rattus norvegicus; test: Compound was evaluated for D2 dopaminergic activity measured as total contralateral turns expressed as mean after 2 hr at a dose of 1 mg/kg peroral administration; assay type: functional; settings: route oral; procedure, shortened: as §1
[15] = system: Rattus norvegicus; test: Compound was evaluated for D2 dopaminergic activity measured as total contralateral turns expressed as mean after 2 hr at a dose of 3 mg/kg peroral administration.; assay type: functional; settings: route oral; procedure, shortened: as §1
[16] = system: Rattus norvegicus; test: Compound was evaluated for D2 dopaminergic activity measured as total contralateral turns after 1 hr at a dose of 0.03 mg/kg administered subcutaneously.; assay type: functional; settings: route subcutaneous; procedure, shortened: as §1
[17] = target: T1, D(2) dopamine receptor; test: Compound was evaluated for its ability to displace tritiated receptor ligand in rat striatal membranes 3[H]spiperone, a dopamine antagonist; assay type: functional, cell membranes, Striatum, Membrane
Procedure, shortened: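 Rat striatal membranes (0.3–1.0 mg protein/mL) with 0.1 nmol/l [³H]spiperone in 50 mmol Tris/HCl, pH 7.7, plus 0.1% ascorbic acid. Incubated 15 min at 37 °C, stopped by rapid filtration and three ice-cold washes. Nonspecific binding was defined with 1 μmol/L (+)-butaclamol. Values are means ± SD of 2-4 independent determinations, with triplicates per concentration.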

[18] = system: Rattus norvegicus; test: compound was evaluated for increase striatal acetyl choline (AcCh) concentration in intact rat administered subcutaneously.; assay type: functional; settings: sc
[19] = system: Rattus norvegicus; test: Compound was evaluated for D2 dopaminergic activity measured as total contralateral turns after 2 hr at a dose of 0.3 mg/kg peroral administration.; assay type: functional; settings: route oral; procedure, shortened: as §1
[20] = system: Rattus norvegicus; test: Compound was evaluated for D2 dopaminergic activity measured as total contralateral turns after 2 hr at a dose of 1 mg/kg peroral administration.; assay type: functional; settings: route oral; procedure, shortened: as §1
[21] = system: Rattus norvegicus; test: Compound was evaluated for D2 dopaminergic activity measured as total contralateral turns after 2 hr at a dose of 3 mg/kg peroral administration.; assay type: functional; settings: route oral; procedure, shortened: as §1
[22] = system: Rattus norvegicus; test: Compound was evaluated for D2 dopaminergic activity measured as total contralateral turns after 1 hr at a dose of 0.1 mg/kg administered subcutaneously.; assay type: functional; settings: route subcutaneous; procedure, shortened: as §1
[23] = system: Rattus norvegicus; test: Compound was evaluated for D2 dopaminergic activity measured as total contralateral turns after 1 hr at a dose of 0.1 mg/kg peroral administration.; assay type: functional; settings: route oral; procedure, shortened: as §1
[24] = system: Rattus norvegicus; test: Compound was evaluated for D2 dopaminergic activity measured as total contralateral turns after 1 hr at a dose of 0.3 mg/kg peroral administration.; assay type: functional; settings: route oral; procedure, shortened: as §1
[25] = system: Rattus norvegicus; test: Compound was evaluated for D2 dopaminergic activity measured as total contralateral turns after 1 hr at a dose of 1 mg/kg peroral administration.; assay type: functional; settings: route oral; procedure, shortened: as §1
[26] = system: Rattus norvegicus; test: Compound was evaluated for D2 dopaminergic activity measured as total contralateral turns after 1 hr at a dose of 3 mg/kg peroral administration.; assay type: functional; settings: route oral; procedure, shortened: as §1
[27] = system: Rattus norvegicus; test: Compound was evaluated for D2 dopaminergic activity measured as total contralateral turns after 2 hr at a dose of 0.03 mg/kg administered subcutaneously.; assay type: functional; settings: route subcutaneous; procedure, shortened: as §1
[28] = system: Rattus norvegicus; test: Compound was evaluated for D2 dopaminergic activity measured as total contralateral turns after 2 hr at a dose of 0.1 mg/kg administered subcutaneously.; assay type: functional; settings: route subcutaneous; procedure, shortened: as §1
[29] = system: Rattus norvegicus; test: Compound was evaluated for D2 dopaminergic activity measured as total contralateral turns after 2 hr at a dose of 0.1 mg/kg peroral administration.; assay type: functional; settings: route oral; procedure, shortened: as §1

| SMILES | IC50 [1] | Ki [2] | Turns/first hour [3] | also measured |
| --- | --- | --- | --- | --- |
| C1=C(c2ccccc2)CCN(CCc2c[nH]c3ccccc23)C1 | 100 nM | 81 nM | <50 | – |
| COc1ccc2[nH]cc(CCCCN3CC=C(c4ccccc4)CC3)c2c1 | 20 nM | 4.4 nM | 504 | – |
| Clc1ccc(C2=CCN(CCCCc3c[nH]c4ccccc34)CC2)cc1 | 100 nM | 46 nM | 100 | – |
| Oc1ccc2c(CCCCN3CC=C(c4ccccc4)CC3)c[nH]c2c1 | 8 nM | 2.5 nM | 786 | – |
| C1=CCN(CCCCc2c[nH]c3ccccc23)CC1 | > 1000 nM | > 1000 nM | <100 | – |
| C1=C(c2ccccc2)CCN(CCCCCCc2c[nH]c3ccccc23)C1 | 40 nM | 4.3 nM | <100 | – |
| COc1ccc2c(CCCCN3CC=C(c4ccccc4)CC3)c[nH]c2c1 | 9 nM | 1.8 nM | 792 | – |
| Cn1cc(CCCCN2CC=C(c3ccccc3)CC2)c2ccccc21 | 100 nM | 15 nM | 121 | – |
| Clc1ccccc1C1=CCN(CCCCc2c[nH]c3ccccc23)CC1 | 100 nM | 21 nM | <50 | – |
| C1=C(c2ccccc2)CCN(CCCc2c[nH]c3ccccc23)C1 | 50 nM | 12 nM | ~250 | – |
| Fc1ccccc1C1=CCN(CCCCc2c[nH]c3ccccc23)CC1 | 20 nM | 4 nM | 186 | – |
| Clc1ccc2[nH]cc(CCCCN3CC=C(c4ccccc4)CC3)c2c1 | 50 nM | 3.1 nM | <50 | – |
| Fc1ccc2[nH]cc(CCCCN3CC=C(c4ccccc4)CC3)c2c1 | 10 nM | 1.6 nM | 552 | – |
| Cc1[nH]c2ccccc2c1CCCCN1CC=C(c2ccccc2)CC1 | 50 nM | 5.4 nM | 318 | – |
| COc1ccc(C2=CCN(CCCCc3c[nH]c4ccccc34)CC2)cc1 | 700 nM | 41 nM | <50 | – |
| C1=C(c2ccccc2)CCN(CCCCCc2c[nH]c3ccccc23)C1 | 60 nM | 13 nM | <50 | – |
| C1=C(c2ccccc2)CCN(CCCCc2c[nH]c3ccccc23)C1 | 105 nM | – | 864 | Ki [4]: 6.39 nM; ED50 [5]: > 3 mg/kg; Turns [6]: 44; Turns [7]: 422; Turns [8]: 99; Turns [9]: 201; Turns [10]: 825; Turns [11]: 68; Turns [12]: 936; Turns [13]: 236; Turns [14]: 412; Turns [15]: 1731 |
| c1ccc(C2CCN(CCCCc3c[nH]c4ccccc34)CC2)cc1 | > 100 nM | > 100 nM | <50 | – |
| Fc1ccc(C2=CCN(CCCCc3c[nH]c4ccccc34)CC2)cc1 | 90 nM | 15 nM | <100 | – |
| CN1CCc2cccc3c2[C@H]1Cc1ccc(O)c(O)c1-3 [APOMORPHINE] | – | – | – | ED50 [5]: 0.28 mg/kg; Turns [16]: 1268 |
| Oc1ccc2[nH]cc(CCCCN3CC=C(c4ccccc4)CC3)c2c1 [ROXINDOLE] | – | 0.88 nM | 948 | IC50 [17]: 5.95 nM; ED50 [18]: > 30 mg/kg; Turns [19]: 534; Turns [20]: 1694; Turns [21]: 2010; Turns [22]: 1132; Turns [23]: 251; Turns [24]: 397; Turns [25]: 830; Turns [26]: 926; Turns [27]: 718; Turns [28]: 2246; Turns [29]: 287; Turns [16]: 399 |
